Measurements as given in ChEMBL document CHEMBL1146887 (J Med Chem, 2006).
The source made the active and inactive calls. The calls are words filed in the database; no cut-off is given here. Where a SMILES comes first, the peptide text is derived from it. [ ]: non-standard residue; d: D form. The star is where a group is joined. Tyr(Nα,Nα-allyl2) = C=CCN(CC=C)[C@@H](Cc1ccc(O)cc1)C(=O)*; Aib = CC(C)(N)C(=O)O

Legend:
[1] = target: T1, Delta-type opioid receptor (Homo sapiens, UniProt P41143); assay: Inverse agonist activity at human cloned delta opioid receptor expressed in CHO cells assessed as […] [35S]GTP-gamma-S binding in presence of 1 uM GDP relative to control; assay type: functional, cell-based; parameters: scale not given: the % may be the effect or the level left
T1 sequence (P41143 whole entry): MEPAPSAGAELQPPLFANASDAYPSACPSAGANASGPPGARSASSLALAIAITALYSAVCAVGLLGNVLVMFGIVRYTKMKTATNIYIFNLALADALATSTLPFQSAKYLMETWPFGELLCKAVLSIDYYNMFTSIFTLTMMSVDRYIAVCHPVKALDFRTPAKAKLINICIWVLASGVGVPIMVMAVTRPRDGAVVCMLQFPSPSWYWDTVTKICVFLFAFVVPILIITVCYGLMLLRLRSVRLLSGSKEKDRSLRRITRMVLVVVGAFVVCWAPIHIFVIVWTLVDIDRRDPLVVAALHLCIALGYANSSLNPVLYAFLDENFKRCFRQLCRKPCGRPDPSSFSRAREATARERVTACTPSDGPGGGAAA

[2] = target: Mu-type opioid receptor (Homo sapiens) (UniProt P35372); assay: Antagonist activity at human cloned mu opioid receptor expressed in CHO cells assessed as inhibition of DAMGO-stimulated [35S]GTP-gamma-S binding in presence of 10 uM GDP; assay type: functional, cell-based
Chain of Mu-type opioid receptor (Homo sapiens) (P35372 whole entry): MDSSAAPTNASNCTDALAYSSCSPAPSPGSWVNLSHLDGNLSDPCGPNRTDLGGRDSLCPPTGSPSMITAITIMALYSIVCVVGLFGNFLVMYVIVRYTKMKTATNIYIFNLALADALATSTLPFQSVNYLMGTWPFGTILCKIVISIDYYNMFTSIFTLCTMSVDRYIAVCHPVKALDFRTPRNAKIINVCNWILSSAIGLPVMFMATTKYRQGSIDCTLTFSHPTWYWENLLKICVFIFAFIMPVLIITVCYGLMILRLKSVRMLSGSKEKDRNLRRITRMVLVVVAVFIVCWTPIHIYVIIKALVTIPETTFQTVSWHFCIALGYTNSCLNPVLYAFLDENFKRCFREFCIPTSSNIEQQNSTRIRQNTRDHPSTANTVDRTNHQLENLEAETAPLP
How it was run: (§1)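 Membranes of CHO cells expressing cloned human receptor (0.4-0.6 pmol/mg), 20-40 µg protein, with 0.5 nM [³⁵S]GTPγS, 10 µM GDP final, 1% DMSO, in 20 mM Hepes pH 7.4, 100 mM NaCl, 10 mM MgCl₂; 1 h room temperature. Agonist curves (seven concentrations, 0.32-32 000 nM) ± one test concentration (µ 3-300, δ 1-50, κ 50-300 nM). Filtration over GF/B, scintillation counting; Ke as mean ± SE, ≥3 experiments.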

[3] = target: T1, Delta-type opioid receptor; assay: Antagonist activity at human cloned delta opioid receptor expressed in CHO cells assessed as inhibition of DPDPE-stimulated [35S]GTP-gamma-S binding in presence of 10 uM GDP; assay type: functional, cell-based; how it was run: as §1
[4] = target: Kappa-type opioid receptor (Homo sapiens) (UniProt P41145); assay: Antagonist activity at human cloned kappa opioid receptor expressed in CHO cells assessed as inhibition of U69593-stimulated [35S]GTPgammaS binding in presence of 10 uM GDP; assay type: functional, cell-based; how it was run: as §1
Chain of Kappa-type opioid receptor (Homo sapiens) (P41145 whole entry): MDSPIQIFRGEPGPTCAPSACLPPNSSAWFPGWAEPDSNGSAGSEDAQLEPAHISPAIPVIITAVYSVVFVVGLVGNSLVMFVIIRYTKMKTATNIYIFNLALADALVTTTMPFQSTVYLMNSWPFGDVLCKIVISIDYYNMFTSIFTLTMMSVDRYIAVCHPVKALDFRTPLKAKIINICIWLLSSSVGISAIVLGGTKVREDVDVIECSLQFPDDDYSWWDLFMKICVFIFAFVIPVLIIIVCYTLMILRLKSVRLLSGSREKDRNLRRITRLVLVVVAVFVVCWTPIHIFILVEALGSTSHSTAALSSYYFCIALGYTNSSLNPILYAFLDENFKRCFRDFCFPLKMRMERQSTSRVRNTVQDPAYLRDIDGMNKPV

[5] = target: Opioid receptors; mu & delta (Homo sapiens) (UniProt P41143+P35372); assay: Selectivity for human cloned delta opioid receptor over mu opioid receptor; assay type: protein assay
Chain of Opioid receptors; mu & delta (Homo sapiens) (P35372 whole entry, looked up): as the sequence (P35372 whole entry) above
Chain of Opioid receptors; mu & delta (Homo sapiens) (P41143 whole entry, looked up): as the sequence (P41143 whole entry) above
How it was run: (§2)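 Ratios of Ke values from [³⁵S]GTPγS antagonism assays at cloned human µ, δ and κ receptors in CHO membranes, each run with 10 µM GDP final against DAMGO, DPDPE or U69593 agonist curves.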

[6] = target: Opioid receptors; delta & kappa (Homo sapiens) (UniProt P41145+P41143); assay: Selectivity for human cloned delta opioid receptor over kappa opioid receptor; assay type: protein assay; how it was run: as §2
Chain of Opioid receptors; delta & kappa (Homo sapiens) (P41143 whole entry, looked up): as the sequence (P41143 whole entry) above
Chain of Opioid receptors; delta & kappa (Homo sapiens) (P41145 whole entry, looked up): as the sequence (P41145 whole entry) above

[7] = target: T1, Delta-type opioid receptor; assay: Agonist activity at delta opioid receptor at 31.6 uM; assay type: functional
[8] = target: Mu-type opioid receptor (Homo sapiens) (UniProt P35372); assay: Intrinsic activity at mu opioid receptor in presence of 1 uM GDP; assay type: functional
[9] = target: Kappa-type opioid receptor (Homo sapiens) (UniProt P41145); assay: Intrinsic activity at kappa opioid receptor in presence of 1 uM GDP; assay type: functional
[10] = target: T1, Delta-type opioid receptor; assay: Inverse agonist activity at human cloned delta opioid receptor expressed in CHO cells assessed as […] [35S]GTP-gamma-S binding in presence of 1 uM GDP; assay type: functional, cell-based

| Compound | Activity [1] [%] | Ke [2] [nM] | Ke [3] [nM] | Ke [4] [nM] | Ratio Ke [5] | Ratio Ke [6] | Activity [7] | Activity [8] | Activity [9] | IC50 [10] [nM] |
| --- | --- | --- | --- | --- | --- | --- | --- | --- | --- | --- |
| C[C@H]1CN(CCCc2ccccc2)[C@@H]2C[C@@H](NC(=O)C3(c4ccsc4)CCCC3)C[C@@]1(c1cccc(O)c1)C2 | 86 | 2.07 | 0.24 | 7.77 | 8.8 | 33 | inactive | inactive | inactive | 0.45 |
| C[C@H]1CN(CCCc2ccccc2)[C@@H]2C[C@@H](NC(=O)C3(c4cccs4)CCCC3)C[C@@]1(c1cccc(O)c1)C2 | 54 | 2.19 | 0.31 | 24 | 7.1 | 77 | inactive | inactive | inactive | 0.8 |
| C[C@H]1CN(C/C=C/c2ccccc2)[C@@H]2C[C@@H](NC(=O)C(C)(C)c3ccccc3)C[C@@]1(c1cccc(O)c1)C2 | 78 | 1.9 | 0.81 | 15.8 | 2.4 | 20 | inactive | inactive | inactive | 0.72 |
| C[C@H]1CN(CCOc2ccccc2)[C@@H]2C[C@@H](NC(=O)C(C)(C)c3ccccc3)C[C@@]1(c1cccc(O)c1)C2 | 83 | 11.4 | 0.87 | 96.3 | 13 | 111 | inactive | inactive | inactive | 1.4 |
| Cc1ccccc1/C=C/CN1C[C@H](C)[C@@]2(c3cccc(O)c3)C[C@H](NC(=O)C3(c4ccccc4)CCCC3)C[C@@H]1C2 | 70 | 2.51 | 0.33 | 5.6 | 7.6 | 22 | inactive | inactive | inactive | 0.5 |
| C[C@H]1CN(CCCc2ccccc2)[C@@H]2C[C@@H](NC(=O)C3(c4ccccc4)CCCCC3)C[C@@]1(c1cccc(O)c1)C2 | 65 | 22.8 | 0.34 | 10.2 | 67 | 30 | inactive | inactive | inactive | 0.68 |
| C[C@@H](C(=O)N[C@@H]1C[C@@H]2C[C@](c3cccc(O)c3)(C1)[C@@H](C)CN2CCCc1ccccc1)c1ccccc1 | 78 | 9.6 | 0.14 | 8.1 | 69 | 58 | inactive | inactive | inactive | 0.15 |
| C[C@H]1CN(CCCc2ccccc2)[C@@H]2C[C@@H](NC(=O)C(C)(C)c3ccccc3)C[C@@]1(c1cccc(O)c1)C2 | 64 | 10.3 | 0.1 | 13.2 | 103 | 132 | inactive | inactive | inactive | 0.4 |
| C[C@H]1CN(CCCc2ccccc2)[C@@H]2C[C@@H](NC(=O)C3(c4ccc(F)cc4)CCCC3)C[C@@]1(c1cccc(O)c1)C2 | 72 | 9.1 | 0.26 | 4.5 | 35 | 17 | inactive | inactive | inactive | 0.45 |
| Oc1ccc2c3c1O[C@H]1c4[nH]c5ccccc5c4C[C@@]4(O)[C@@H](C2)N(CC2CC2)CC[C@]314 |  |  |  |  | 157 | 77 | inactive | inactive | inactive |  |
| COc1ccc(C2(C(=O)N[C@@H]3C[C@@H]4C[C@](c5cccc(O)c5)(C3)[C@@H](C)CN4CCCc3ccccc3)CCCC2)cc1 | 72 | 12 | 0.67 | 2.43 | 18 | 3.6 | inactive | inactive | inactive | 0.48 |
| C=CCN(CC=C)[C@@H](Cc1ccc(O)cc1)C(=O)NC(C)(C)C(=O)NC(C)(C)C(=O)N[C@@H](Cc1ccccc1)C(=O)N[C@@H](CC(C)C)C(=O)O ({Tyr(Nα,Nα-allyl2)}-[Aib][Aib]FL-OH) | 75 |  |  |  | 5.3 | 43 | inactive | inactive | inactive | 83 |
| C[C@H]1CN(C)[C@@H]2C[C@@H](NC(=O)C3(c4ccccc4)CCCC3)C[C@@]1(c1cccc(O)c1)C2 | 79 | 43.2 | 76.8 | 61 | 0.6 | 0.8 | inactive | inactive | inactive | 95 |
| C[C@H]1CN(CCCc2ccccc2)[C@@H]2C[C@@H](NC(=O)C3(c4ccccc4)CCCCCC3)C[C@@]1(c1cccc(O)c1)C2 | 70 | 24.4 | 0.26 | 17.5 | 93 | 67 | inactive | inactive | inactive | 0.39 |
| Cc1ccccc1/C=C/CN1C[C@H](C)[C@@]2(c3cccc(O)c3)C[C@H](NC(=O)C(C)(C)c3ccccc3)C[C@@H]1C2 | 70 | 1.02 | 0.47 | 6.7 | 2.2 | 14 | inactive | inactive | inactive | 0.12 |
| CCC(CC)(C(=O)N[C@@H]1C[C@@H]2C[C@](c3cccc(O)c3)(C1)[C@@H](C)CN2CCCc1ccccc1)c1ccccc1 | 61 | 11.7 | 0.2 | 14.6 | 59 | 74 | inactive | inactive | inactive | 1.8 |
| C[C@H]1CN(CCCc2ccccc2)[C@@H]2C[C@@H](NC(=O)C3(c4ccccc4)CCC3)C[C@@]1(c1cccc(O)c1)C2 | 65 | 10.6 | 0.17 | 16 | 62 | 94 | inactive | inactive | inactive | 0.42 |
| C[C@H]1CN(CCCc2ccccc2)[C@@H]2C[C@@H](NC(=O)C3(c4cccc5ccccc45)CCCC3)C[C@@]1(c1cccc(O)c1)C2 | 46 | 27.2 | 1.42 | 43.6 | 19 | 31 | inactive | inactive | inactive | 16 |
| CC1CN(CCCc2ccccc2)[C@@H]2C[C@@H](NC(=O)C3(c4ccccc4)CCCC3)C[C@@]1(c1cccc(O)c1)C2 (single isomer, unassigned; (+)) | 70 | 8.7 | 0.15 | 17.9 | 58 | 119 | inactive | inactive | inactive | 1.8 |
| C[C@H]1CN(CCCc2ccccc2)[C@@H]2C[C@@H](NC(=O)C3(c4ccc5ccccc5c4)CCCC3)C[C@@]1(c1cccc(O)c1)C2 | 69 | 35 | 0.75 | 56.1 | 47 | 75 | inactive | inactive | inactive | 7.7 |
